Results as given in article PMC7392083 (Journal of the American Chemical Society, 2020).
Like-named read-outs stand apart in the source and are kept apart here.

Experiments:
[1] = target: T1, human intelectin-1 (hItln-1) (Homo sapiens, UniProt Q8WWA0); assay: Biolayer interferometry; type: binding; settings: for ΔΔG relative free energy of binding compared to Galf: column Galf; for ΔΔG relative free energy of binding compared to Glycerol 1-phosphate: column Glycerol 1-phosphate; for ΔΔG relative free energy of binding compared to KDO: column KDO; for ΔΔG relative free energy of binding compared to KO: column KO
T1 sequence (Q8WWA0 19-313): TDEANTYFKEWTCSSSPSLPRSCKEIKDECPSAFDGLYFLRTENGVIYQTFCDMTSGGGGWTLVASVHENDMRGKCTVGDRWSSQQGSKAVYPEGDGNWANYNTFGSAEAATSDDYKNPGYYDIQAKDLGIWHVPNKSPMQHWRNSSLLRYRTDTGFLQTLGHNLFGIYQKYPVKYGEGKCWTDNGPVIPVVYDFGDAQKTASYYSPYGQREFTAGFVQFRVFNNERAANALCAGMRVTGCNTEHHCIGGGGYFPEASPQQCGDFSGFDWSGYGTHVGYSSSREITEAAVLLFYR

[2] = target: T1, human intelectin-1 (hItln-1); assay: ELISA of hItln-1 binding to immobilized BSA-conjugated monosaccharides; settings: for Kd by ELISA: BSA-conjugated heptose sugars, single-site binding fit; for binding to hItln-1 by ELISA: saccharide conjugated in multiple copies to BSA and immobilized
How it was run: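 Sugar–BSA conjugates were adsorbed in PBS (1.5 μM sugar), 1 h RT, then blocked with 5% BSA in HEPES-T for 2 h. Serially diluted Strep-hItln-1 in HEPES-T + BSA was bound 2 h RT. Detection used anti-Strep-tag HRP (1:10,000, 2 h RT), then TMB quenched with 2 M H2SO4, read at 450 nm. One-site binding fit gave Kd. Mean ± SEM, n = 2 technical replicates.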

hItln-1 = settings: cited from earlier work
[3] = ΔΔG = 0.593 (kcal/mol) ln(IC50,row/IC50,column)

| SMILES | ΔΔG relative free energy of binding compared to Galf [1, 3] [kcal/mol] | ΔΔG relative free energy of binding compared to Glycerol 1-phosphate [1, 3] [kcal/mol] | ΔΔG relative free energy of binding compared to KDO [1, 3] [kcal/mol] | ΔΔG relative free energy of binding compared to KO [1, 3] [kcal/mol] | Kd by ELISA [2] | binding to hItln-1 by ELISA [2] | IC50 [1] [µM] | binding to hItln-1 (hItln-1) | binding to hItln-1 (hItln-1; listed as N-acetyl neuraminic acid) | IC50 value higher than that of allyl-KO ([1]; ratio of IC50 values) [fold] | ΔΔG relative free energy of binding compared to D,D-heptose ([1]; ΔΔG = 0.593 (kcal/mol) ln(IC50,row/IC50,column), column D,D-heptose) [kcal/mol] |
| --- | --- | --- | --- | --- | --- | --- | --- | --- | --- | --- | --- |
| OC[C@@H](O)[C@H]1O[C@H](O)[C@@H](O)[C@@H](O)[C@@H]1O [D,D-heptose, D-glycero-α-D-manno-heptose] | 0.8 | 0.7 | 0.9 | 1.3 | could not be determined | no measurable binding |  |  |  |  |  |
| O=P(O)(O)OC[C@H](O)CO [Glycerol 1-phosphate, D-glycerol 1-phosphate] | 0.1 |  | 0.2 | 0.7 |  |  |  |  |  |  |  |
| OC[C@@H](O)[C@@H]1O[C@@H](O)[C@H](O)[C@H]1O [Galf, β-D-galactofuranose] |  |  | 0.1 | 0.6 |  | bound |  |  |  |  |  |
| C=CCO[C@@]1(C(=O)O)O[C@H]([C@H](O)CO)[C@H](O)[C@H](O)[C@@H]1O [KO, prop-2-en-1-yl D-glycero-alpha-D-talo-oct-2-ulopyranosidonic acid] | -0.6 |  |  |  |  | bound | 700 |  |  |  |  |
| CC(=O)N[C@H]1[C@H]([C@H](O)[C@H](O)CO)OC(O)(C(=O)O)C[C@@H]1O (stereo partly shown) [sialic acid, N-acetyl neuraminic acid] |  |  |  |  |  |  |  | not a ligand | does not bind |  |  |
| OC[C@H](O)[C@H]1O[C@H](O)[C@@H](O)[C@@H](O)[C@@H]1O [L,D-heptose, L-glycero-α-D-manno-heptose] | 2.0 | 1.9 | 2.0 | 2.4 | could not be determined | no measurable binding |  |  |  | 80 | 1.2 |
